Assay [1] deals with Rattus norvegicus. As to the kind of experiment: The compound was tested for antihypertensive effect in spontaneously hypertensive rat (SHR), expressed as fall in blood pressure (BP) at 100 mg/kg dose given orally. Particulars: route oral. Format: functional. The procedure, abridged:
(§1)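 Male SHR, about 16 weeks old, with systolic pressure above 150 mmHg, held in restraint cages. Tail-cuff occlusion was raised to 250 mmHg and then lowered, after 1 h acclimation and at least 3 baseline readings. Dosing was by daily gavage in 3% cornstarch/5% PEG-400/Tween 80 for 2 or 4 days, with 4–6 rats per drug. Readings at 1, 2, 3 and 24 h; peak fall reported.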

The subject of assay [2] is Rattus norvegicus. In words: Antihypertensive effect in spontaneously hypertensive rat (SHR), expressed as fall in blood pressure (BP) at 50 mg/kg dose given orally. Format: functional. To be noted: route oral. In short, it runs like this: as §1
Assay [3] has as its system Rattus norvegicus. As to the kind of experiment: The compound was tested for antihypertensive effect in spontaneously hypertensive rat (SHR), expressed as fall in blood pressure (BP) at 100 mg/kg dose given orally; Inactive. Format: functional, organism-based. More on the design: dose 100 mg/kg. The procedure, abridged:
as §1

Assay [4] relates to Canis familiaris. As to the kind of experiment: Antihypertensive activity in unanesthetized renal hypertensive dogs measured as HeartHeart Rate (HR) (beats/min) at 100 mg per kg dose after peroral administration on day 4 ((p<0.05). Format: functional, Canis lupus familiaris, Heart. Particulars: route oral. The procedure, abridged: (§2)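 Renal hypertensive dogs, unanesthetized. Test compound given orally once daily as a solid in a gelatin capsule. Blood pressure was taken at 1.5, 3, 6 and 24 h after each daily dose. Activity is the maximum change in mean blood pressure or heart rate over each daily session. Values are mean ± SE, with significance marked at p < 0.05.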

The subject of assay [5] is Canis familiaris. In words: Antihypertensive activity in unanesthetized renal hypertensive dogs measured as mean Blood Pressure at 100 mg per kg dose after peroral administration on day 2. Format: functional, Canis lupus familiaris. To be noted: route oral. The procedure, abridged: as §2
Assay [6] relates to Canis familiaris. As to the kind of experiment: Antihypertensive activity in unanesthetized renal hypertensive dogs measured as Heart Rate (HR) (beats/min) at 100 mg per kg dose after peroral administration on day 2. To be noted: route oral. The class given is functional, Canis lupus familiaris. In short, it runs like this:
as §2

For assay [7], the system named is Canis familiaris. In words: Antihypertensive activity in unanesthetized renal hypertensive dogs measured as Heart Rate (HR) (beats/min) at 100 mg per kg dose after peroral administration on day 3. Format: functional, Canis lupus familiaris. To be noted: route oral. The procedure, abridged: as §2
In assay [8] the test system is Canis familiaris. In words: Antihypertensive activity in unanesthetized renal hypertensive dogs measured as Heart Rate (HR) (beats/min) at 100 mg per kg dose after peroral administration on day1. To be noted: route oral. The class given is functional, Canis lupus familiaris. The procedure, abridged: as §2
Assay [9] concerns Canis familiaris. As to the kind of experiment: Antihypertensive activity in unanesthetized renal hypertensive dogs measured as mean Blood Pressure at 100 mg per kg dose after peroral administration on day1. Set-up: unit not given beside the values. Particulars: route oral. Format: functional, Canis lupus familiaris. The procedure, abridged: as §2
Assay [10] concerns Canis familiaris. As to the kind of experiment: Antihypertensive activity in unanesthetized renal hypertensive dogs measured as mean Blood Pressure at 100 mg per kg dose after peroral administration on day 4 (p<0.05). The class given is functional, Canis lupus familiaris. Particulars: route oral. The procedure, abridged: as §2
For assay [11], the system named is Canis familiaris. As to the kind of experiment: Antihypertensive activity in unanesthetized renal hypertensive dogs measured as mean Blood Pressure at 100 mg per kg dose after peroral administration on day 3 (p<0.05). Particulars: route oral. The class given is functional, Canis lupus familiaris. In short, it runs like this: as §2
The test system of assay [12] is Canis familiaris. In words: Antihypertensive activity in unanesthetized renal hypertensive dogs measured as Heart Rate (HR) (beats/min) at 100 mg per kg dose after peroral administration on day 2 (p<0.05). The class given is functional, Canis lupus familiaris. To be noted: route oral. In short, it runs like this:
as §2

The test system of assay [13] is Canis familiaris. In words: Antihypertensive activity in unanesthetized renal hypertensive dogs measured as mean Blood Pressure at 100 mg per kg dose after peroral administration on day 2 (p<0.05). The class given is functional, Canis lupus familiaris. To be noted: route oral. In short, it runs like this:
as §2

For assay [14], the system named is Rattus norvegicus. As to the kind of experiment: The compound was tested for antihypertensive effect in spontaneously hypertensive rat (SHR), expressed as fall in blood pressure (BP) at 50 mg/kg dose given orally; Inactive. Format: functional, organism-based. More on the design: dose 50 mg/kg. The procedure, abridged:
as §1

Active and inactive are the calls of the source. The calls are words filed in the database; no cut-off is given here.

The record followed here is ChEMBL document CHEMBL1121372, “Synthesis and antihypertensive activity of 5-amino-2-pyridinecarboxylic acid derivatives” (1980).

For `O=C(O)c1ccc(NCc2cccc(C(F)(F)F)c2)cn1`, the BP in the assay with Rattus norvegicus [1] was >60 mmHg.

Consider `O=C(O)c1ccc(NCc2ccccc2F)cn1`, for which the BP with Rattus norvegicus [2] was >40 mmHg.

Consider `COc1cc(CNc2ccc(C(=O)O)nc2)cc(OC)c1OC`, for which the BP in the assay on Rattus norvegicus [2] is <20 mmHg.

For `NC(=O)c1ccc(CNc2ccc(C(=O)O)nc2)cc1`, the BP in the assay with Rattus norvegicus [2] is <20 mmHg.

For the compound `O=C(O)c1ccc(N(Cc2cccc(Cl)c2)Cc2cccc(Cl)c2)cn1`, the BP in the assay on Rattus norvegicus [1] is >20 mmHg.

`CN(Cc1cccc(F)c1)c1ccc(C(=O)O)nc1`: the BP in the assay with Rattus norvegicus [2] is recorded as >20 mmHg.

For `COc1cccc(CNc2ccc(C(=O)O)nc2)c1`, in the assay on Rattus norvegicus [2], the BP is listed as >20 mmHg.

As to `CN(Cc1ccccc1)c1ccc(C(=O)O)nc1`, the BP in the assay with Rattus norvegicus [2] is >40 mmHg.

For the compound `CC(Nc1ccc(C(=O)O)nc1)c1ccccc1` (stereo unspecified), the BP in the assay on Rattus norvegicus [2] is reported as >80 mmHg.

On to `Cc1cccc(CN(C)c2ccc(C(=O)O)nc2)c1`, for which the BP with Rattus norvegicus [2] is listed as >20 mmHg.

Turning to `OCc1ccc(NCc2ccc(F)cc2)cn1`, in the assay on Rattus norvegicus [2], the BP is on record as >80 mmHg.

`CN(Cc1cccc(Oc2ccccc2)c1)c1ccc(C(=O)O)nc1`: the BP with Rattus norvegicus [2] is recorded as >20 mmHg.

As for `O/N=C/c1ccc(NCc2ccc(F)cc2)cn1`, the BP with Rattus norvegicus [2] was <20 mmHg.

Consider `COC(=O)c1ccc(NCc2ccc(Cl)cc2)cn1`, for which the BP with Rattus norvegicus [1] is on record as >60 mmHg.

With `O=C(O)c1ccc(NCc2ccc(Cl)c(Cl)c2)cn1`, in the assay on Rattus norvegicus [2], the BP was <20 mmHg.

As to `CCC(=O)Nc1ccc(C(=O)O)nc1`, the BP result in the assay with Rattus norvegicus [3] was “inactive”.

Turning to `O=C(O)c1ccc(NCc2cccc(F)c2)cn1`, the figures for the HR with Canis familiaris [4], in the assay with Canis familiaris [6] and in the assay with Canis familiaris [7] were 44, 78 and 51, respectively. In addition, the MBP with Canis familiaris [5] is listed as -46; with Canis familiaris [9] it was -30; with Canis familiaris [10] it was -51; in the assay on Canis familiaris [11], -56. In addition, the “Maximum change in heart rate” value with Canis familiaris [8] is reported as 35. Besides, in the assay with Rattus norvegicus [2], the BP is reported as >60 mmHg.

Take `O=C(O)c1ccc(NCc2ccccn2)cn1`: the BP in the assay on Rattus norvegicus [2] is >20 mmHg.

In the case of `OCc1ccc(NCc2cccc(Cl)c2)cn1`, in the assay on Rattus norvegicus [2], the BP was > 40 mmHg.

For `Cc1nc(C(=O)O)ccc1N(C)Cc1cccc(Cl)c1`, the BP in the assay on Rattus norvegicus [1] is on record as >20 mmHg.

For `CN(Cc1cccc(Cl)c1)c1ccc(CO)nc1`, the BP with Rattus norvegicus [2] is on record as >40 mmHg.

For `CCC(=O)N(Cc1cccc(Cl)c1)c1ccc(C(=O)O)nc1`, the BP with Rattus norvegicus [1] is <20 mmHg.

For `COC(=O)c1ccc(NCc2ccc(F)cc2)cn1`, the BP with Rattus norvegicus [2] is reported as >60 mmHg.

With `CN(Cc1cccc(Br)c1)c1ccc(C(=O)O)nc1`, in the assay with Rattus norvegicus [2], the BP is on record as >40 mmHg.

`CN(C)C(=O)c1ccc(NCc2ccc(F)cc2)cn1` registered an HR in the assay on Canis familiaris [12] of 112. In the assay on Canis familiaris [8], the “Maximum change in heart rate” value came out at 20. Moreover, in the assay with Canis familiaris [13], the MBP is reported as -67. In the assay with Rattus norvegicus [2], the BP is reported as >60 mmHg.

Consider `O=C(O)c1ccc(Nc2ccccc2)cn1`, for which, in the assay with Rattus norvegicus [14], the BP result is “inactive”.

As to `CN(Cc1ccc(Cl)c(Cl)c1)c1ccc(C(=O)O)nc1`, in the assay on Rattus norvegicus [2], the BP is on record as >60 mmHg.

Turning to `O=C(O)c1ccc(NCCc2ccccc2)cn1`, the BP in the assay on Rattus norvegicus [2] is listed as >20 mmHg.

For `O=Cc1ccc(NCc2ccc(F)cc2)cn1`, the BP with Rattus norvegicus [2] is listed as >80 mmHg.

Consider `Cc1cccc(CNc2ccc(C(=O)O)nc2)c1`, for which the BP with Rattus norvegicus [2] was >20 mmHg.
